In test [1] the test system is HT-29. The test can be described thus: Growth inhibition of HT29 cells assessed as relative survival at 150 uM after 2 hrs relative to control. The format is functional, Homo sapiens. The essentials: (§1)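 HT-29 colon carcinoma cells were exposed to drug for 2 h at 41°C, with DMSO as vehicle. Drug was then washed off and cells grown 14 days in fresh medium. Colonies of more than 50 cells were stained with crystal violet and counted. Survival was corrected for plating efficiency (vehicle, 2 h, 37°C) and for 2 h drug exposure at 37°C; vehicle at 41°C was set to 1.0. Student's t test.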

Test [2] has as its system HT-29. The test can be described thus: Cell survival of human HT29 cells at 150 uM after 2 hrs. The following applies: HT-29, 2 h, read-out: Survival. The format is functional.
Test [3] relates to HT-29. The test can be described thus: Growth inhibition of HT29 cells assessed as relative survival at 50 uM after 2 hrs relative to control. In kind it is functional, Homo sapiens. An outline of the steps: as §1
In test [4] the test system is HT-29. Nature of the test: Growth inhibition of HT29 cells at 50 uM after 2 hrs. Particulars: Homo sapiens, HT-29, 2 h. The format is functional. An outline of the steps: as §1

Regarding `OC1/C(=C/c2cn(Cc3ccc(F)cc3)c3ccc(Br)cc23)N2CCC1CC2` (configuration not stated), in the test with HT-29 [1], the Survival stood at 0.52. Also, the viability at 150 µM in the test on HT-29 [2] was greater than 70%.

On to `Cc1ccc(Cn2cc(/C=C3/C(O)C4CCN3CC4)c3ccccc32)cc1` (configuration not stated), for which the Survival in the test on HT-29 [3] was determined as 0.59. Moreover, in the test with HT-29 [2], the viability at 150 µM is less than 70%.

In the case of `COc1ccc2c(c1)c(/C=C1/C(O)C3CCN1CC3)cn2Cc1ccccc1` (configuration not stated), the Survival in the test with HT-29 [3] was 0.76. Moreover, the viability at 150 µM with HT-29 [2] is less than 70%.

Consider `O=C1/C(=C/c2cn(Cc3ccc(Cl)cc3)c3ccccc23)N2CCC1CC2`, for which the Survival with HT-29 [1] amounted to 0.56. The viability at 150 µM in the test with HT-29 [2] is greater than 70%.

Turning to `Cc1ccc(Cn2cc(/C=C3/C(=O)C4CCN3CC4)c3cc(Br)ccc32)cc1`, the Survival in the test on HT-29 [1] is 1. Moreover, the viability at 150 µM with HT-29 [2] was greater than 70%.

On to `COc1ccc(Cn2cc(/C=C3/C(=O)C4CCN3CC4)c3cc(Br)ccc32)cc1`, for which the Survival in the test with HT-29 [1] is listed as 0.86. Moreover, in the test with HT-29 [2], the viability at 150 µM is greater than 70%.

For `OC1/C(=C/c2cn(Cc3ccc(Cl)cc3)c3ccc(Br)cc23)N2CCC1CC2` (configuration not stated), in the test with HT-29 [1], the Survival came out at 0.9. For the same compound, in the test with HT-29 [2], the viability at 150 µM is greater than 70%.

Consider `Cc1ccc2c(c1)c(/C=C1/C(O)C3CCN1CC3)cn2Cc1ccccc1` (configuration not stated), for which the Survival in the test on HT-29 [1] was 1. For the same compound, the viability at 150 µM in the test on HT-29 [2] is greater than 70%.

As to `COc1ccc2c(c1)c(/C=C1/C(=O)C3CCN1CC3)cn2Cc1ccccc1`, the Survival with HT-29 [1] is given as 0.75. Further, in the test with HT-29 [2], the viability at 150 µM is greater than 70%.

Turning to `Cc1ccc2c(c1)c(/C=C1/C(=O)C3CCN1CC3)cn2Cc1ccccc1`, the Survival in the test with HT-29 [1] came out at 0.98. In addition, in the test with HT-29 [2], the viability at 150 µM was greater than 70%.

For the compound `O=C1/C(=C/c2cn(Cc3ccc(F)cc3)c3ccc(Br)cc23)N2CCC1CC2`, the Survival in the test on HT-29 [1] came out at 0.81. Further, the viability at 150 µM in the test on HT-29 [2] is greater than 70%.

Turning to `O=C1/C(=C/c2cn(Cc3ccc(Cl)cc3)c3ccc(Br)cc23)N2CCC1CC2`, in the test on HT-29 [1], the Survival worked out at 1. In addition, in the test with HT-29 [2], the viability at 150 µM is greater than 70%.

As for `Cc1ccc(Cn2cc(/C=C3/C(=O)C4CCN3CC4)c3cc(C)ccc32)cc1`, the Survival in the test on HT-29 [1] worked out at 1. Further, the viability at 150 µM in the test with HT-29 [2] is greater than 70%.

For `O=C1/C(=C/c2cn(Cc3ccccc3)c3ccccc23)N2CCC1CC2`, the Survival with HT-29 [1] turned out to be 0.5.

In the case of `OC1/C(=C/c2cn(Cc3ccc(Cl)cc3)c3ccccc23)N2CCC1CC2` (configuration not stated), the Survival in the test on HT-29 [3] is on record as 0.07. The viability at 150 µM with HT-29 [2] is less than 70%.

Take `OC1/C(=C/c2cn(Cc3ccccc3)c3ccccc23)N2CCC1CC2` (racemic): the inhibition (in general, the change of the read-out against control, counted positive when it falls) at 50 µM in the test with HT-29 [4] is 93%. For the same compound, the Survival with HT-29 [1] turned out to be 0.06; in the test on HT-29 [3], 1.

Regarding `OC1/C(=C/c2cn(Cc3ccc(F)cc3)c3ccccc23)N2CCC1CC2` (configuration not stated), the Survival with HT-29 [3] came out at 0.7. The viability at 150 µM in the test on HT-29 [2] was less than 70%.

For the compound `OC1/C(=C/c2cn(Cc3ccccc3Br)c3ccc(Br)cc23)N2CCC1CC2` (configuration not stated), the Survival in the test with HT-29 [1] is 0.58. Also, the viability at 150 µM in the test on HT-29 [2] is greater than 70%.

As for `COc1ccc(Cn2cc(/C=C3/C(O)C4CCN3CC4)c3cc(Br)ccc32)cc1` (configuration not stated), the Survival in the test on HT-29 [1] came to 0.61. Moreover, the viability at 150 µM in the test on HT-29 [2] was greater than 70%.

As for `Cc1ccc(Cn2cc(/C=C3/C(=O)C4CCN3CC4)c3ccccc32)cc1`, in the test on HT-29 [1], the Survival stood at 1. Moreover, in the test with HT-29 [2], the viability at 150 µM was greater than 70%.

With `O=C1/C(=C/c2cn(Cc3ccc(F)cc3)c3ccccc23)N2CCC1CC2`, in the test with HT-29 [1], the Survival is given as 0.71. For the same compound, in the test with HT-29 [2], the viability at 150 µM is greater than 70%.

Consider `OC1/C(=C/c2cn(Cc3ccccc3)c3ccc(Br)cc23)N2CCC1CC2` (configuration not stated), for which the Survival with HT-29 [1] was determined as 0.59. For the same compound, in the test on HT-29 [2], the viability at 150 µM is greater than 70%.

As for `O=C1/C(=C/c2cn(Cc3ccccc3Br)c3ccc(Br)cc23)N2CCC1CC2`, the Survival in the test on HT-29 [1] is reported as 0.96. Besides, the viability at 150 µM in the test on HT-29 [2] was greater than 70%.

Turning to `Cc1ccc(Cn2cc(/C=C3/C(O)C4CCN3CC4)c3cc(Br)ccc32)cc1` (configuration not stated), the Survival in the test with HT-29 [1] stood at 0.78. The viability at 150 µM in the test with HT-29 [2] is greater than 70%.

For `O=C1/C(=C/c2cn(Cc3ccccc3)c3ccc(Br)cc23)N2CCC1CC2`, in the test on HT-29 [1], the Survival came to 1. Further, the viability at 150 µM in the test on HT-29 [2] is greater than 70%.

For `Cc1ccc(Cn2cc(/C=C3/C(O)C4CCN3CC4)c3cc(C)ccc32)cc1` (configuration not stated), the Survival in the test on HT-29 [3] is listed as 0.59. Besides, the viability at 150 µM in the test on HT-29 [2] was less than 70%.
